Laboratory results taken from ChEMBL document CHEMBL4033772, “New Class of Antitrypanosomal Agents Based on Imidazopyridines” (ACS Med Chem Lett, 2017).
In brackets after ≈: the same amount, converted by molar mass.

How the values were obtained:
[1] = Solubility of the compound in PBS at pH 7.4 at 50 uM after overnight incubation by LC-MS/MS method; format: physicochemical
Procedure, shortened: (§1)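 Solubility measured at pH 7.4, 6.5 and 2.0.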

Trypanosoma cruzi = assay: Antitrypanosomal activity against Trypanosoma cruzi Tulahuen amastigotes infected in mouse 3T3 cells after 6 days by beta galactosidase reporter asay; format: functional, cell-based; settings: NIH3T3, 144 h
[2] = Protein binding in Swiss Webster mouse plasma assessed as drug recovery at 2 uM by LC-MS/MS analysis; format: ADME, cell-free; settings: read-out: Drug recovery
Procedure, shortened: (§2)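 Plasma protein binding measured in 100% mouse plasma, giving % recovery and % fraction unbound. Propranolol control included in every experiment.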

[3] = Cytotoxicity against human CRL8155 cells after 48 hrs by Alamar Blue-based assay; format: cell-based; settings: CRL8155, 48 h
Procedure, shortened: (§3)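 Cytotoxicity tested against human lymphoblasts CRL-8155 and hepatocytes HepG2. Highest concentration tested was 50 µM.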

Liver = assay: Stability of the compound in mouse liver microsomes assessed as compound remaining by LC-MS/MS method; format: ADME, microsome
Procedure, shortened: (§4)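 Incubation with mouse liver microsomes, run in duplicate. Testosterone and dextromethorphan included as controls in each assay.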

[4] = Fraction unbound in Swiss Webster mouse plasma at 2 uM by LC-MS/MS analysis; format: ADME, cell-free; procedure, shortened: as §2
HepG2 = assay: Cytotoxicity against human HepG2 cells after 48 hrs by Alamar Blue-based assay; format: cell-based; settings: HepG2, 48 h; procedure, shortened: as §3
[5] = Half life in mouse liver microsomes by LC-MS/MS method; format: ADME, microsome; procedure, shortened: as §4
[6] = Solubility of the compound in HCl at pH 2.0 at 50 uM after overnight incubation by LC-MS/MS method; format: physicochemical; procedure, shortened: as §1
[7] = test system: Trypanosoma brucei brucei; assay: Antitrypanosomal activity against Trypanosoma brucei brucei BF427 after 48 hrs by Alamar Blue-based assay; format: functional; settings: BF427, 48 h
[8] = Solubility of the compound in PBS at pH 6.5 at 50 uM after overnight incubation by LC-MS/MS method; format: physicochemical; procedure, shortened: as §1
[9] = Plasma concentration in Swiss Webster mouse at 5 mg/kg, ip after 1 hr by LC-MS/MS analysis; format: ADME, organism-based
Procedure, shortened: (§5)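 Mice in groups of three got a single 5 mg/kg ip dose. Animals were sacrificed 1 h postdose, and brain and plasma were collected for analysis. Brain:plasma ratio was calculated from the mean concentrations.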

[10] = Ratio of drug level in Swiss Webster mouse brain to plasma at 5 mg/kg, ip measured after 1 hr by LC-MS/MS analysis; format: ADME, organism-based; settings: read-out: BPR; procedure, shortened: as §5
[11] = Drug level in Swiss Webster mouse brain at 5 mg/kg, ip after 1 hr by LC-MS/MS analysis; format: ADME, organism-based; settings: read-out: Drug uptake; procedure, shortened: as §5

Structure (SMILES) | solubility at 50 µM [1] | EC50 (Trypanosoma cruzi) | EC90 (Trypanosoma cruzi) | recovery at 2 µM [2] | EC50 [3] | Stability (Liver) | fraction unbound at 2 µM [4] | EC50 (HepG2) | half-life [5] | solubility at 50 µM [6] | EC50 [7] | EC90 [7] | solubility at 50 µM [8] | concentration at 1 h [9] | Kp at 1 h [10] | concentration at 1 h [11]
O=C(Nc1ccn2cc(-c3cccc(F)c3F)nc2c1)N1CC[C@H](F)C1 | 6.4 µM (≈ 2.31 µg/mL) | 0.94 µM | 1.36 µM | 68.4% | > 50 µM | 86.3% | 0.026 | > 50 µM | > 60 min | 53.1 µM (≈ 19.1 µg/mL) | 0.18 µM | 0.92 µM | 6.8 µM (≈ 2.45 µg/mL) |  |  | 
O=C(Nc1ccn2cc(-c3ccc(F)c(F)c3)nc2c1)N1CC[C@H](F)C1 | 32.8 µM (≈ 11.8 µg/mL) | 0.39 µM | 0.6 µM | 64.5% | 35.3 µM | 100% | 0.04 | > 50 µM | > 60 min | 45.9 µM (≈ 16.5 µg/mL) | 0.16 µM | 0.31 µM | 49.9 µM (≈ 18 µg/mL) | 4840 nM | 0.114 | 550 nM
O=C(Nc1ccn2cc(-c3cccc(F)c3F)nc2c1)N1CCCC1 |  | 1.02 µM | 1.61 µM |  | > 50 µM |  |  | > 50 µM |  |  | 0.58 µM | 2.76 µM |  |  |  | 
O=C(Nc1ccn2cc(-c3ccccc3)nc2c1)N1CCCC1 |  | 4.46 µM | 6.44 µM |  | 36 µM |  |  | > 50 µM |  |  | 2.23 µM | 3.27 µM |  |  |  | 
O=C(Nc1ccn2cc(-c3ccc(F)c(F)c3)nc2c1)c1cccnc1Cl |  | 7.34 µM | > 20 µM |  | > 50 µM |  |  | > 50 µM |  |  | > 20 µM | > 20 µM |  |  |  | 
O=C(Nc1ccn2cc(-c3cccs3)nc2c1)N1CC[C@H](F)C1 |  | 2.68 µM | 3.92 µM |  | > 50 µM |  |  | > 50 µM |  |  | 1 µM | 2.67 µM |  |  |  | 
O=C(Nc1ccn2cc(-c3cccc(F)c3)nc2c1)N1CCCC1 |  | 2.95 µM | 6.01 µM |  | > 50 µM |  |  | > 50 µM |  |  | 0.73 µM | 0.88 µM |  |  |  | 
C[C@]12CC[C@H]3[C@@H](CCC4=CC(=O)CC[C@@]43C)[C@@H]1CC[C@@H]2O [TESTOSTERONE] |  |  |  |  |  |  |  |  | 5.68 min |  |  |  |  |  |  | 
O=C(Nc1ccn2cc(-c3ccc(F)c(F)c3)nc2c1)c1cccnc1 |  | 6.27 µM | > 20 µM |  | > 50 µM |  |  | > 50 µM |  |  | 6.3 µM | > 20 µM |  |  |  | 
COc1ccc2c(c1)[C@]13CCCC[C@@H]1[C@H](C2)N(C)CC3 [DEXTROMETHORPHAN] |  |  |  |  |  |  |  |  | 1.11 min |  |  |  |  |  |  | 
O=C(Nc1ccn2cc(-c3ccccc3)nc2c1)N1CCCCC1 |  | 2.75 µM | 12.3 µM |  | > 50 µM |  |  | > 50 µM |  |  | 2.51 µM | 4.2 µM |  |  |  | 
O=C(Nc1ccn2cc(-c3ccc(F)c(F)c3)nc2c1)N1CCCCC1 |  | 2.84 µM | 4.4 µM |  | 47.4 µM |  |  | > 50 µM |  |  | 1.2 µM | 1.75 µM |  |  |  | 
Cn1nc(C(C)(C)C)cc1C(=O)Nc1cc2nc(-c3ccc(F)c(F)c3)cn2cn1 | 2.7 µM (≈ 1.11 µg/mL) | 0.17 µM | 0.64 µM | 73.3% | 14.5 µM | 47.1% | 0.007 | > 50 µM | 60 min | 1.3 µM (≈ 0.534 µg/mL) | 6.99 µM | > 20 µM | 7.6 µM (≈ 3.12 µg/mL) |  |  | 
N=C(N)c1ccc(OCCCCCOc2ccc(C(=N)N)cc2)cc1 [PENTAMIDINE] |  |  |  |  |  |  |  |  |  |  | 0.00216 µM | 0.00613 µM |  |  |  | 
